# The source made the active and inactive calls. The rule behind the calls is not given here.
# What was measured:
# Caco-2 = experiment: Cytotoxicity against human Caco2 cells assessed as reduction in cell viability at 128 ug/ml incubated for 2 hrs by MTS assay; format: cell-based; details: caco-2, 2 h, dose 128 µg/ml
# Staphylococcus aureus [1] = experiment: Antibacterial activity against methicillin-resistant Staphylococcus aureus NRS387 assessed as inhibition of visible bacterial growth incubated for 18 to 20 hrs by CLSI method; format: functional; details: time 18-20 hrs
# Method in brief: (§1)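 CLSI broth microdilution. Strains grown aerobically overnight on tryptic soy agar at 37 °C, adjusted to 0.5 McFarland and diluted in cation-adjusted Mueller–Hinton broth to about 5×10^5 CFU/mL. Compounds and control drugs serially diluted across the plate. Incubated aerobically at 37 °C for 18-20 h. MIC is the lowest concentration with no visible growth.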
# Staphylococcus aureus [2] = experiment: Antibacterial activity against methicillin-resistant Staphylococcus aureus USA400 infected in mouse J774 cells assessed as log reduction in intracellular growth at 8 ug/ml incubated for 18 to 22 hrs; format: functional; details: dose 8 µg/ml; time 18-22 hrs
# Method in brief: (§2)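 J774 murine macrophages grown in DMEM with 10% FBS at 37 °C, 5% CO2. Cells infected with MRSA USA400 at MOI about 10:1 for 1 h, then washed with gentamicin to remove extracellular bacteria. Agents added at 8 or 16 μg/mL in triplicate, with DMSO vehicle control, for 24 h. Cells lysed with 0.1% Triton-X, lysates plated on tryptic soy agar, and CFU counted after 18-22 h at 37 °C. Analysed by two-way ANOVA with Dunnett's test.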
# Staphylococcus aureus [3] = experiment: Antibacterial activity against methicillin-resistant Staphylococcus aureus NRS382 assessed as inhibition of visible bacterial growth incubated for 18 to 20 hrs by CLSI method; format: functional; details: time 18-20 hrs; method in brief: as §1
# Staphylococcus aureus [4] = experiment: Antibacterial activity against methicillin-resistant Staphylococcus aureus NRS484 assessed as inhibition of visible bacterial growth incubated for 18 to 20 hrs by CLSI method; format: functional; details: time 18-20 hrs; method in brief: as §1
# Enterococcus faecalis [5] = experiment: Antibacterial activity against vancomycin- resistant Enterococcus faecalis ATCC 700221 assessed as inhibition of visible bacterial growth incubated for 18 to 20 hrs by CLSI method; format: functional; details: time 18-20 hrs; method in brief: as §1
# Streptococcus pneumoniae [6] = experiment: Antibacterial activity against […] Streptococcus pneumoniae ATCC 700677 assessed as inhibition of visible bacterial growth incubated for 18 to 20 hrs by CLSI method; format: functional; details: time 18-20 hrs; method in brief: as §1
# Staphylococcus aureus [7] = experiment: Antibacterial activity against methicillin-resistant Staphylococcus aureus NRS384 assessed as inhibition of visible bacterial growth incubated for 18 to 20 hrs by CLSI method; format: functional; details: time 18-20 hrs; method in brief: as §1
# Staphylococcus aureus [8] = experiment: Antibacterial activity against methicillin-resistant Staphylococcus aureus NRS383 assessed as inhibition of visible bacterial growth incubated for 18 to 20 hrs by CLSI method; format: functional; details: time 18-20 hrs; method in brief: as §1
# Staphylococcus aureus [9] = experiment: Synergistic antibacterial activity against methicillin-resistant Staphylococcus aureus ATCC 33592 assessed as fractional inhibitory concentration index in presence of Vancomycin; format: functional
# Staphylococcus aureus [10] = experiment: Antibacterial activity against methicillin-sensitive Staphylococcus aureus NRS 107 assessed as inhibition of visible bacterial growth incubated for 18 to 20 hrs by CLSI method; format: functional; details: time 18-20 hrs; method in brief: as §1
# Acinetobacter baumannii = experiment: Antibacterial activity against Acinetobacter baumannii ATCC 19606 RW4 assessed as inhibition of visible bacterial growth at 16 ug/ml incubated for 18 to 20 hrs by CLSI method; format: functional, organism-based; details: ATCC 19606 = CIP 70.34 = JCM 6841 RW4, dose 16.0 µg/ml, time 18-20 hrs; method in brief: as §1
# [11] = test system: Staphylococcus epidermidis; experiment: Antibacterial activity against Staphylococcus epidermidis NRS101 assessed as inhibition of visible bacterial growth incubated for 18 to 20 hrs by CLSI method; format: functional; details: time 18-20 hrs
# Method in brief: (§3)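 Broth microdilution per CLSI. Strains grown aerobically overnight on TSA at 37 °C, suspended to 0.5 McFarland, diluted in CAMHB to about 5×10^5 CFU/mL. Agents serially diluted across plate; aerobic incubation 37 °C for 18-20 h. MIC = lowest concentration completely preventing visible growth.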
# Staphylococcus aureus [12] = experiment: Antibacterial activity against methicillin-sensitive Staphylococcus aureus ATCC 6538 assessed as inhibition of visible bacterial growth incubated for 18 to 20 hrs by CLSI method; format: functional; details: time 18-20 hrs; method in brief: as §1
# Staphylococcus aureus [13] = experiment: Synergistic antibacterial activity against methicillin-resistant Staphylococcus aureus ATCC 33592 assessed as fractional inhibitory concentration index in presence of linezolid by checkerboard assay; format: functional
# Staphylococcus aureus [14] = experiment: Antibacterial activity against methicillin-resistant Staphylococcus aureus USA400 infected in mouse J774 cells assessed as log reduction in intracellular growth at 16 ug/ml incubated for 18 to 22 hrs; format: functional; details: dose 16 µg/ml; time 18-22 hrs; method in brief: as §2
# Streptococcus pneumoniae [15] = experiment: Antibacterial activity against cephalosporin-resistant Streptococcus pneumoniae ATCC 51916 assessed as inhibition of visible bacterial growth incubated for 18 to 20 hrs by CLSI method; format: functional; details: time 18-20 hrs; method in brief: as §1
# Staphylococcus aureus [16] = experiment: Antibacterial activity against vancomycin-resistant Staphylococcus aureus 12 assessed as inhibition of visible bacterial growth incubated for 18 to 20 hrs by CLSI method; format: functional; details: time 18-20 hrs; method in brief: as §1
# Staphylococcus aureus [17] = experiment: Antibacterial activity against methicillin-resistant Staphylococcus aureus NRS483 assessed as inhibition of visible bacterial growth incubated for 18 to 20 hrs by CLSI method; format: functional; details: time 18-20 hrs; method in brief: as §1
# Staphylococcus aureus [18] = experiment: Synergistic antibacterial activity against methicillin-resistant Staphylococcus aureus ATCC 33592 assessed as fractional inhibitory concentration index in presence of methicillin by checkerboard assay; format: functional
# Listeria monocytogenes = experiment: Antibacterial activity against Listeria monocytogenes ATCC 19111 assessed as inhibition of visible bacterial growth incubated for 18 to 20 hrs by CLSI method; format: functional; details: time 18-20 hrs; method in brief: as §3
# Staphylococcus aureus [19] = experiment: Synergistic antibacterial activity against methicillin-resistant Staphylococcus aureus ATCC 33592 assessed as fractional inhibitory concentration index in presence of daptomycin by checkerboard assay; format: functional
# [20] = Hemolytic activity in human RBC at 128 ug/ml incubated for 60 mins relative to control; format: ADME, cell-based, Erythrocyte; details: red blood cells (erythrocytes), dose 128 µg/ml, read-out: Activity
# Method in brief: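 Single-donor human erythrocytes as a 5% v/v suspension in PBS. Compounds serially diluted in PBS, in triplicate, and incubated with RBCs at 37 °C for 60 min. PBS served as the negative control and Triton-X as the positive control. Samples spun at 4,000 rpm for 5 min and supernatant absorbance read at 540 nm. Percent hemolysis = 100×(sample−negative)/(positive−negative).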
# Staphylococcus aureus [21] = experiment: Bactericidal activity against methicillin-resistant Staphylococcus aureus ATCC 33592 assessed as reduction in bacterial growth incubated for 18 hrs by CLSI method; format: functional
# Enterococcus faecalis [22] = experiment: Antibacterial activity against vancomycin- resistant Enterococcus faecalis ATCC 51299 assessed as inhibition of visible bacterial growth incubated for 18 to 20 hrs by CLSI method; format: functional; details: time 18-20 hrs; method in brief: as §1
# Escherichia coli = experiment: Antibacterial activity against Escherichia coli ATCC 25404 assessed as inhibition of visible bacterial growth at 16 ug/ml incubated for 18 to 20 hrs by CLSI method; format: functional, organism-based; details: B ATCC 25404, dose 16.0 µg/ml, time 18-20 hrs; method in brief: as §1
# Staphylococcus aureus [23] = experiment: Antibacterial activity against vancomycin-resistant Staphylococcus aureus 10 assessed as inhibition of visible bacterial growth incubated for 18 to 20 hrs by CLSI method; format: functional; details: time 18-20 hrs; method in brief: as §1
# Pseudomonas aeruginosa = experiment: Antibacterial activity against Pseudomonas aeruginosa ATCC 27853 assessed as inhibition of visible bacterial growth at 16 ug/ml incubated for 18 to 20 hrs by CLSI method; format: functional, organism-based; details: dose 16.0 µg/ml, time 18-20 hrs; method in brief: as §1
# Staphylococcus aureus [24] = experiment: Antibacterial activity against methicillin-resistant Staphylococcus aureus NRS 119 assessed as inhibition of visible bacterial growth incubated for 18 to 20 hrs by CLSI method; format: functional; details: time 18-20 hrs; method in brief: as §1
# Staphylococcus aureus [25] = experiment: Antibacterial activity against methicillin-resistant Staphylococcus aureus NRS123 assessed as inhibition of visible bacterial growth incubated for 18 to 20 hrs by CLSI method; format: functional; details: time 18-20 hrs; method in brief: as §1
# J774 = experiment: Cytotoxicity against mouse J774 cells assessed as reduction in cell viability at 32 ug/ml incubated for 24 hrs by MTS assay; format: cell-based; details: j774, 24 h, dose 32 µg/ml
# Staphylococcus aureus [26] = experiment: Antibacterial activity against methicillin-resistant Staphylococcus aureus NRS386 assessed as inhibition of visible bacterial growth incubated for 18 to 20 hrs by CLSI method; format: functional; details: time 18-20 hrs; method in brief: as §1
# Staphylococcus aureus [27] = experiment: Antibacterial activity against Staphylococcus aureus ATCC 25923 assessed as inhibition of visible bacterial growth incubated for 18 to 20 hrs by CLSI method; format: functional; details: time 18-20 hrs; method in brief: as §1
# Staphylococcus aureus [28] = experiment: Antibacterial activity against methicillin-resistant Staphylococcus aureus NRS385 assessed as inhibition of visible bacterial growth incubated for 18 to 20 hrs by CLSI method; format: functional; details: time 18-20 hrs; method in brief: as §1
# Staphylococcus aureus [29] = experiment: Antibacterial activity against methicillin-resistant Staphylococcus aureus ATCC 33592 assessed as reduction in bacterial count at 3 x MIC incubated upto 24 hrs by time kill analysis; format: functional; details: time hrs <=24
# Method in brief: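 Time-kill assay. […] Samples taken at 0, 2, 4, 8, 12 and 24 h, serially diluted in PBS and plated on tryptic soy agar. Viable CFU/mL counted after 18-20 h at 37 °C.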
# Staphylococcus aureus [30] = experiment: Antibacterial activity against methicillin-resistant Staphylococcus aureus ATCC 33592 assessed as inhibition of visible bacterial growth incubated for 18 to 20 hrs by CLSI method; format: functional; details: time 18-20 hrs; method in brief: as §1
smiles,measurement,setting,value
O=C(Nc1nnc(-c2cccs2)o1)c1ccc(SC(F)(F)F)cc1,Activity,Caco-2,Non-Toxic
same,MIC,Staphylococcus aureus [1],0.125 µg/mL
same,Activity,Staphylococcus aureus [2],0.7 log10CFU/ml
same,MIC,Staphylococcus aureus [3],0.5 µg/mL
same,MIC,Staphylococcus aureus [4],0.5 µg/mL
same,MIC,Enterococcus faecalis [5],4 µg/mL
same,MIC,Streptococcus pneumoniae [6],0.25 µg/mL
same,MIC,Staphylococcus aureus [7],0.5 µg/mL
same,MIC,Staphylococcus aureus [8],0.25 µg/mL
same,fractional inhibitory concentration index (FICI),Staphylococcus aureus [9],1
same,MIC,Staphylococcus aureus [10],0.25 µg/mL
same,inhibition,Acinetobacter baumannii,inactive
same,MIC,[11],0.25 µg/mL
same,MIC,Staphylococcus aureus [12],0.5 µg/mL
same,fractional inhibitory concentration index (FICI),Staphylococcus aureus [13],0.0625
same,Activity,Staphylococcus aureus [14],0.9 log10CFU/ml
same,MIC,Streptococcus pneumoniae [15],0.25 µg/mL
same,MIC,Staphylococcus aureus [16],0.5 µg/mL
same,MIC,Staphylococcus aureus [17],0.5 µg/mL
same,fractional inhibitory concentration index (FICI),Staphylococcus aureus [18],0.5
same,MIC,Listeria monocytogenes,0.5 µg/mL
same,fractional inhibitory concentration index (FICI),Staphylococcus aureus [19],0.63
same,"hemolysis at 1 h, 128 ug/ml",[20],19%
same,MBC,Staphylococcus aureus [21],1 µg/mL
same,MIC,Enterococcus faecalis [22],4 µg/mL
same,inhibition,Escherichia coli,inactive
same,MIC,Staphylococcus aureus [23],0.5 µg/mL
same,inhibition,Pseudomonas aeruginosa,inactive
same,MIC,Staphylococcus aureus [24],0.5 µg/mL
same,MIC,Staphylococcus aureus [25],0.5 µg/mL
same,Activity,J774,Non-Toxic
same,MIC,Staphylococcus aureus [26],0.5 µg/mL
same,MIC,Staphylococcus aureus [27],0.5 µg/mL
same,MIC,Staphylococcus aureus [28],2 µg/mL
same,Activity,Staphylococcus aureus [29],4.2 log10CFU/ml
same,MIC,Staphylococcus aureus [30],0.5 µg/mL
